According to PubChem BioAssay AID720736 (The Scripps Research Institute Molecular Screening Center, 2013):
Activity calls are given as the source filed them.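 How the source made its calls: active means growth inhibition of at least 50% in any replicate; inactive means growth inhibition below 50% in every replicate.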

Experiment: antiplasmodial activity in infected erythrocytes – cell-based, radiolabel, 3D7, RBCs, Set2, M18AAP inhibitor project, late-stage follow-up (AID 720736)
Conditions: P. falciparum 3D7 in RBCs, 3H-hypoxanthine incorporation, 48 h, at 10 µM, stronger effect = higher value
Outline: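 System: P. falciparum 3D7-infected RBCs / Medium: hypoxanthine-free RPMI, 10% serum / Also added: 3H-hypoxanthine, 0.5 µCi/well / Times: 48 h compound exposure at 37 °C in low-oxygen gas / Measured by: 3H-hypoxanthine uptake by beta counting / Controls: vehicle-treated parasites and uninfected RBCs / Repeats: triplicate wells per compound in one or two runs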

SMILES	growth inhibition (run 1)	growth inhibition (run 2)
Oc1ccc(CCNc2c3ccccc3nc3ccccc23)cc1	95%	95%
CCN(CC)Cc1cc(Nc2ccnc3cc(Cl)ccc23)ccc1O	98%	
Oc1ccc(CCNc2c3c(nc4ccccc24)CCCC3)cc1O	90%	95%
Oc1ccc(CCNC(c2ccccc2)c2ccccc2)cc1O	47% (inactive)	57%
CCOc1ccc2nccc(NCCc3ccc(OC)c(OC)c3)c2c1	72%	
CN(CCc1ccc(O)c(O)c1)c1ccnc2c(F)cccc12	3% (inactive)	
Oc1ccc(CCNc2ccnc3cc(Cl)ccc23)cc1O	92%	
COc1cccc(CCNc2c3ccccc3nc3ccccc23)c1	100%	99%
COc1ccc(CCNC(c2ccccc2)c2ccccc2)cc1OC	0% (inactive)	
Oc1ccc(CCNc2ccnc3c(F)cccc23)cc1O	0% (inactive)	
CN(CCc1ccc(O)c(O)c1)c1c2ccccc2nc2ccccc12	5% (inactive)	
Cc1cccc2c(NCCc3ccc(O)c(O)c3)ccnc12	56%	
COc1ccc(CCNC2CCN(Cc3ccccc3)CC2)cc1OC	88%	93%
COc1ccc(CCCN2CCN(C)CC2)cc1OC	0% (inactive)	
COc1ccc(CCCN(C)c2c3ccccc3nc3ccccc23)cc1OC	17% (inactive)	
COc1ccc(CCNc2ccncc2)cc1OC	6% (inactive)	12% (inactive)
COc1ccc(CNc2c3ccccc3nc3ccccc23)cc1OC	100%	99%
COc1ccc(CCNc2c3ccccc3nc3ccccc23)cc1OC	98%	100%
COc1cc(Br)c(CCNc2ccnc3ccccc23)cc1OC	90%	
COc1ccc(CCNc2ncnc3ccccc23)cc1OC	5% (inactive)	
Oc1ccc(C2CCCN(c3ccnc4ccccc34)C2)cc1O (stereo unspecified)	50%	
COc1ccc(CCNc2cc(C)nc3ccccc23)cc1OC	26% (inactive)	
CC(Cc1ccc(O)c(O)c1)Nc1ccnc2ccccc12 (stereo unspecified)	19% (inactive)	
COc1ccc(CCN2CCN(C)CC2)cc1OC	0% (inactive)	5% (inactive)

SMILES	growth inhibition (run 1)	growth inhibition (run 2)
CC(C)(CNc1ccnc2ccccc12)c1ccc(O)c(O)c1	35% (inactive)	
CCOc1ccc2nccc(N(C)CCc3ccc(OC)c(OC)c3)c2c1	15% (inactive)	
COc1ccc(CCNc2cccc3ccccc23)cc1OC	9% (inactive)	20% (inactive)
COc1ccc(CCN(C)c2ccnc3c(F)cccc23)cc1OC	5% (inactive)	
COc1ccc(CCN(C)c2ccnc3cc(Cl)ccc23)cc1OC	97%	92%
NCCNc1c2ccccc2nc2ccccc12	100%	99%
Oc1ccc(CCNc2cncc3ccccc23)cc1O	38% (inactive)	27% (inactive)
Oc1ccc(CCNc2ccc3ccccc3c2)cc1O	21% (inactive)	18% (inactive)
COc1ccc(CCNc2c3c(nc4ccccc24)CCCC3)cc1OC	38% (inactive)	55%
COc1ccc(CCCNc2c3ccccc3nc3ccccc23)cc1OC	88%	95%
O=c1ccn(CCNc2c3ccccc3nc3ccccc23)cc1OCc1ccccc1	92%	84%
CN(CCc1ccc(O)c(O)c1)c1ccnc2cc(Cl)ccc12	0% (inactive)	
Oc1ccc(CCN2CCc3ccccc3C2)cc1O	52%	62%
Oc1ccc(CCNc2cccc3ccccc23)cc1O	16% (inactive)	22% (inactive)
COc1ccc(CCN(C)c2ccnc3ccccc23)cc1OC	95%	94%
COc1ccc(CCNC2CCN(C)CC2)cc1OC	0% (inactive)	0% (inactive)
COc1ccc(CCN(C)c2ncnc3ccccc23)cc1OC	3% (inactive)	
CN(CCc1ccc(O)c(O)c1)c1ncnc2ccccc12	1% (inactive)	
Cc1cccc2c(N(C)CCc3ccc(O)c(O)c3)ccnc12	5% (inactive)	
COc1ccc(CCNC(=O)c2cc(C)ccc2N)cc1OC	0% (inactive)	
COc1ccc(CCNc2c3c(nc4ccc(C)cc24)CCCC3)cc1OC	27% (inactive)	
COc1ccc(C2CCN(c3ccnc4ccccc34)C2)cc1OC (stereo unspecified)	94%	
Oc1ccc(CCCNc2c3ccccc3nc3ccccc23)cc1O	91%	93%

Further lines, results first:

growth inhibition (run 1)	growth inhibition (run 2)	SMILES
12% (inactive)		Oc1ccc(CCCNc2c3c(nc4ccccc24)CCCC3)cc1O
5% (inactive)		COc1ccc(CCN(C)c2ccnc3c(C)cccc23)cc1OC
65%	63%	COc1ccc(CCNc2cncc3ccccc23)cc1OC
26% (inactive)		COc1ccc(CCNc2ccnc3c(F)cccc23)cc1OC
0% (inactive)		Cc1nc(NCCc2ccc(O)c(O)c2)c2c3c(sc2n1)CCC3
94%	99%	Cc1c(OCc2ccccc2)c(=O)ccn1CCNc1c2ccccc2nc2ccccc12
4% (inactive)		COc1ccc(CCCNc2c3c(nc4ccccc24)CCCC3)cc1OC
6% (inactive)		Cc1cc(N(C)CCc2ccc(O)c(O)c2)c2ccccc2n1
0% (inactive)	3% (inactive)	COc1ccc(CCNc2ccc3ccccc3c2)cc1OC
100%	98%	COc1ccc(CCNc2c3ccccc3nc3ccccc23)cc1
90%	95%	Oc1ccc(CCNC2CCN(Cc3ccccc3)CC2)cc1O
0% (inactive)	15% (inactive)	O=C(O)CCCNc1c2ccccc2nc2ccccc12
	98%	COc1ccc(CCN(C)c2c3ccccc3nc3ccccc23)cc1OC
20% (inactive)		COc1ccc(CCNc2ccnc3c(C)cccc23)cc1OC
95%		Oc1ccc(C2CCN(c3ccnc4ccccc34)C2)cc1O (stereo unspecified)
76%		Oc1ccc(C2CCN(c3ccnc4ccccc34)CC2)cc1O
0% (inactive)		CN(CCCc1ccc(O)c(O)c1)c1ccnc2ccccc12

growth inhibition (run 1)	growth inhibition (run 2)	SMILES
4% (inactive)	0% (inactive)	CN1CCN(CCc2ccc(O)c(O)c2)CC1
27% (inactive)	20% (inactive)	O=C(O)CCCCNc1c2ccccc2nc2ccccc12
95%		COc1cc(Br)c(CCNc2c3ccccc3nc3ccccc23)cc1OC
21% (inactive)		CN(CCCc1ccc(O)c(O)c1)c1c2ccccc2nc2ccccc12
91%	95%	CN(CCc1ccc(O)c(O)c1)c1ccnc2ccccc12
1% (inactive)		COc1ccc(C2CCN(c3ccnc4ccccc34)CC2)cc1OC
97%		Oc1cccc(CCNc2ccnc3ccccc23)c1O
0% (inactive)	3% (inactive)	COc1ccc(CCN2CCc3ccccc3C2)cc1OC
20% (inactive)		CCN(CCc1ccc(O)c(O)c1)c1c2ccccc2nc2ccccc12
89%	98%	Oc1ccc(CCNc2ccnc3ccccc23)cc1O
5% (inactive)	0%	CN1CCN(CCCc2ccc(O)c(O)c2)CC1
69%		COc1ccc(CCNc2ccnc3cc(Cl)ccc23)cc1OC
3% (inactive)	13% (inactive)	CN(CCc1ccc(O)c(O)c1)c1ccncc1
0% (inactive)	0% (inactive)	COc1ccc(CCN(C)c2ccncc2)cc1OC
18% (inactive)		CCN(CCc1ccc(OC)c(OC)c1)c1c2ccccc2nc2ccccc12
96%		COc1cc(Br)c(CCNc2c3c(nc4ccccc24)CCCC3)cc1OC
